Data reported in ChEMBL document CHEMBL2010680, “Short cyclic peptides derived from the C-terminal sequence of α1-antitrypsin exhibit significant anti-HIV-1 activity” (Bioorg Med Chem Lett, 2012).
pIC50: −log10 of the molar value. Peptide text beside a SMILES is read from it.

How the values were obtained:
[1] = Cytotoxicity against human MT2 cells after 4 days by XTT assay; type: cell-based
In short: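 Peptide at graded concentrations was added to an equal volume of MT-2 cells (5 × 10^5/ml) and incubated 4 days at 37 °C. XTT (1 mg/ml) was added, and 4 h later soluble formazan was read at 450 nm with a 650 nm reference. CC50 was calculated from the dose-response.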

[2] = test system: Human immunodeficiency virus 1; assay: Antiviral activity against Human immunodeficiency virus 1 3B infected in human MT2 cells assessed as inhibition of viral replication after 4 days by ELISA; type: functional, organism-based; details: MT2, 96 h
In short: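 Read-out is HIV-1 gag p24 antigen in culture supernatants, measured by ELISA and collected on the fourth day post-infection.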

[3] = Inhibition of Human immunodeficiency virus 1 3B envelope glycoprotein-mediated cell-cell fusion of infected H9 cells to human MT2 cells measured 2 hrs after wash out by fluorescence analysis; type: cell-based; details: MT2, 2 h
In short: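 Fluorescence-labeled H9/HIV-1 IIIB cells were washed, then mixed with MT-2 cells at 1:5 for 2 h at 37 °C, without or with peptide at graded concentrations. Fused cells were counted by fluorescence microscopy, percent inhibition of fusion was calculated, and IC50 was derived from the dose-response.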

[4] = test system: Human immunodeficiency virus 1; assay: Antiviral activity against Human immunodeficiency virus type 1 SF162 pseudovirus expressing envelope glycoprotein 160 infected in human U87 cells after 48 hrs by luminometric analysis; type: functional, cell-based, U-87MG ATCC; details: Human immunodeficiency virus 1, SF162 ISOLATE, U-87 MG
In short: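 U87-CCR5 cells were seeded overnight. Pseudovirus (1 ng p24/well) was preincubated with peptide at the indicated concentration for 30 min at 37 °C, then added to the cells for 48 h. Cells were washed with PBS and lysed, and luciferase activity was measured by luminometer. Each peptide was tested in triplicate; data are mean ± SD.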

| Molecule | CC50 at 96 h [1] [µM] | pIC50 [2] | pIC50 [3] | pIC50 [4] |
| --- | --- | --- | --- | --- |
| CSCC[C@@H]1NC(=O)[C@H](CC(C)C)NC(=O)[C@H](Cc2ccccc2)NC(=O)[C@H](C(C)C)NC(=O)[C@H](CCC(=O)O)NC(=O)[C@@H]2CCCN2C(=O)[C@H](CS)NC1=O (cyclo(CPEVFLM)) | > 200 | < 4.00 | < 3.70 | – |
| CC(C)C[C@@H]1NC(=O)[C@H](Cc2ccccc2)NC(=O)[C@H](C(C)C)NC(=O)[C@H](Cc2ccccc2)NC(=O)[C@@H]2CCCN2C(=O)[C@H](CS)NC(=O)[C@H](CCC(=O)O)NC1=O (cyclo(CPFVFLE)) | > 200 | 4.25 | 3.94 | – |
| CSCC[C@@H]1NC(=O)[C@H](CC(C)C)NC(=O)[C@H](Cc2ccccc2)NC(=O)[C@H](C(C)C)NC(=O)[C@H](Cc2ccccc2)NC(=O)[C@@H]2CCCN2C(=O)[C@H](CS)NC1=O (cyclo(CPFVFLM)) | > 200 | 5.05 | 4.17 | 5.23 |
| CC(C)C[C@@H]1NC(=O)[C@H](Cc2ccccc2)NC(=O)[C@H](C(C)C)NC(=O)[C@H](Cc2ccccc2)NC(=O)[C@@H]2CCCN2C(=O)[C@H](CS)NC(=O)[C@H](CCCNC(=N)N)NC1=O (cyclo(CPFVFLR)) | > 200 | 4.13 | 4.13 | – |
| H-EFVFLM-OH | – | < 4.00 | – | – |
| H-FVFLM-OH | – | < 4.00 | – | – |
| H-KPFVFLM-OH | – | < 4.00 | – | – |
| H-NKPFVFLM-OH | – | < 4.00 | – | – |
| H-PEVFLM-OH | – | < 4.00 | < 3.70 | – |
| H-PFVFLE-OH | – | < 4.00 | < 3.70 | – |
| H-PFVFLM-OH | – | < 4.00 | < 3.70 | – |
| H-PFVFLR-OH | – | < 4.00 | < 3.70 | – |
| H-PFVYLI-OH | – | < 4.00 | – | – |
